Screening results: PubChem, several laboratories
Shown are actives, neighbours in structure and some others; about 5.1% of the full set was active somewhere.
STAT1 inh = STAT1 signaling inhibitors, primary screen, cell-based, HTS, luciferase reporter; NIH 3T3 STAT1-luciferase reporter, IFN-gamma, luminescence; inhibition, % at 5.5 µM; hit rate 0.35% among 200,000;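 active means inhibition above a set limit, the mean inhibition across all tested compounds plus 3 SD, cut at about 34% in these data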;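 further: 0% = IFN-gamma with DMSO and 100% = IFN-gamma with 300 µM nifuroxazide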
NF-kB expr up = activators of NF-kB expression in neurons, primary screen, cell-based, HTS. fold change at 12.5 µM. hit rate 1.6% among 190,000. human neuronal cells, NF-kB reporter expression; hits give high values; in the data active means fold change above about 3.3
APP 5'UTR act = activators of APP 5'UTR luciferase reporter, primary screen, SH-SY5Y cells. SH-SY5Y APP 5'UTR luciferase reporter, luminescence; zero percent = DMSO vehicle wells. activation, % at 2 µM. hit rate 1% among 190,000;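 active means activation above a set limit, based on mean plus 3 SD of controls, cut at about 140% in these data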
STAT3 act = IL-6 driven STAT3 reporter potentiators, primary screen, U3A cells, luciferase, luminescence, MLSCN library; IL-6 STAT3-luciferase reporter; 100% = signal with IL-6 EC80 alone; activation (% of control), % at 5.6 µM; hit rate 0.91% among 190,000; AID 871, 2007;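 active means activation above the screen-wide mean of compound activation plus 3 SD, cut at about 130% in these data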;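 further: 0% = background luminescence of wells with medium and substrate only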
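Test system: STAT3-luciferase reporter U3A cells; Detection: reporter luminescence signal; Times: 1 h compound pre-exposure, 6 h IL-6 stimulation, 37 °C; Benchmarks: IL-6-only high control; Also added: IL-6 stimulus at 33 ng/mL final.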
STAT3 blocker = IL-6 driven STAT3 reporter inhibitors, primary screen, U3A cells, luciferase, luminescence, MLSCN library | inhibition, % at 5.5 µM | IL-6 STAT3-luciferase reporter; host cell line lacks STAT1 | hit rate 0.89% among 190,000;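 active means inhibition above the mean inhibition across all screened compounds plus 3 SD, cut at about 44% in these data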;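 further: 0% = DMSO only wells and 100% = 100 µM nifuroxazide control wells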
STAT1 act = STAT1 signaling activators, primary screen, cell-based, HTS, luciferase reporter | NIH 3T3 STAT1-luciferase reporter, IFN-gamma, luminescence; 100% = IFN-gamma alone, no compound | activation (% of control), % at 5.5 µM | hit rate 2.6% among 200,000 | AID 932, 2007;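 active means activation above the screen-wide mean activation plus 3 SD, cut at about 130% in these data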;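 further: raw ratio to IFN-gamma control signal so 100% means no change and 0% no light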
* hit, by the source's call; . = no result shown.

SMILES	STAT1 inh	NF-kB expr up	APP 5'UTR act	STAT3 act	STAT3 blocker	STAT1 act
Cn1cnnc1SCC(=O)Nc1ccccc1Oc1ccccc1	-0.4	1.15	-14.3	97.3	5.6	99.7
COc1ccc(-c2noc(-c3ccccc3-c3ccccc3)n2)cc1	-0.9	0.88	7.4	84.1	23.2	100.9
Cc1cc(C(=O)Nc2nc(-c3ccccn3)cs2)ccc1[N+](=O)[O-]	3.7	1.42	-9.2	100.4	1.9	95.9
COc1ccc2c(c1)Cc1sc(NC(C)=O)nc1-2	-49.3	1.89	123.2	98.9	5.1	145.6*
CC(=O)Nc1ccccc1OCc1nnc(-c2ccc(Cl)cc2)o1	-11.6	1.26	9.8	91.8	13.8	110.4
CN(C(=O)CO/N=C/c1ccc(OC(F)F)cc1)C1CCS(=O)(=O)C1 (configuration not stated)	1.0	1.23	1.6	105.2	-2.4	97.3
COC(=O)c1c(-c2ccccc2)csc1NC1=NS(=O)(=O)c2ccccc21	-39.8	1.17	134.7	122.0	-26.0	135.5*
COc1cccc(CNC(=O)CCC2CCCN(C(=O)c3cc(C4CC4)[nH]n3)C2)c1 (configuration not stated)	-13.1	1.87	13.4	98.4	6.1	110.3
CCOC(=O)c1c(C)[nH]c(C2=NNC(=NC3CC3)SC2)c1C	61.2*	0.89	157.6*	39.8	76.0*	42.8
C#CCN1C(=O)S/C(=C\c2ccc(N3CCOCC3)cc2C)C1=O	-36.2	1.63	73.6	91.3	15.4	132.2*
CC(=O)Oc1oc(-c2ccccc2)nc1/C=N/c1ccccn1	-31.9	1.31	58.2	98.0	6.0	129.0*
CNC(=S)N1CCN(c2nc3ccccc3s2)CC1	-17.8	2.41	28.5	84.5	23.2	115.2
CN1C(=O)CSc2ccc(NC(=O)N3CCN(c4ccccn4)CC3)cc21	14.5	0.74	6.3	84.6	13.8	86.8
CC(C)(C)c1ccc(-c2nc(-c3ccncc3)no2)cc1	-32.9	2.09	216.5*	69.2	40.9	130.4*
CC1CCCCN1C(=O)c1cc(-c2ccc(Cl)c(Cl)c2)on1 (configuration not stated)	-36.0	2.12	68.5	111.0	-2.6	132.7*
CN(C)c1ccc(C(=O)n2nnc3ccccc32)cc1	18.0	1.99	-6.4	94.0	8.3	87.7
CC12CCC(C(=O)N(NC(=O)c3ccccc3Cl)C1=O)C2(C)C (configuration not stated)	3.6	1.22	21.1	101.2	1.4	96.9
CC(Sc1cccc[n+]1[O-])C(=O)Nc1ccc(Oc2ccccc2)cc1 (configuration not stated)	2.2	.	-9.9	104.8	0.8	98.4
COc1cccc(-c2cc(C(=O)Nc3cccnc3)no2)c1	-35.2	4.9*	-16.7	106.7	-0.6	132.5*
Cc1ccc(NC(=S)NCCc2ccccc2)nc1	-41.7	1.77	28.8	116.1	-10.9	136.5*
COc1cccc(C(=O)Nc2cnn(C(C)C)c2)c1	-31.1	2.1	57.0	101.2	3.3	125.3
O=C(Nc1ccc(OC(F)(F)C(F)F)c(NC(=O)c2cccc(F)c2)c1)c1cccc(F)c1	-1.3	1.41	38.7	95.3	5.8	101.2
CCc1ccc(C(=O)NC2CCCCC2)s1	-41.7	4.65*	123.7	93.7	11.9	140.7*
CCCCn1c(CN(C)Cc2ccccc2)nc2c1c(=O)n(C)c(=O)n2C	22.9	0.77	6.8	76.5	32.4	79.0
CNC(=S)N1N=C(c2ccc(C)cc2)CC1c1ccc(Cl)cc1 (configuration not stated)	0.5	4.45*	-0.4	94.4	11.0	99.5
SMILES	STAT1 inh	NF-kB expr up	APP 5'UTR act	STAT3 act	STAT3 blocker	STAT1 act
Cc1ccc2c(c1)NC(=O)c1cccnc1N2	-44.1	2.9	54.0	108.1	-5.1	139.3*
O=C(NCCc1cnn(-c2ccccc2)c1)c1cc(COc2c(F)cccc2F)on1	-15.0	1.6	17.5	103.0	-1.2	112.0
Cn1c(-c2ccc(Cl)cc2)cnc1N	4.0	1.36	11.7	104.3	-0.8	96.3
COc1ccccc1Nc1ncnc2c1cnn2-c1cccc(C)c1	-22.4	1.85	12.0	95.8	12.1	120.6
Cc1cc(N)n2nc(-c3ccccc3)cc2n1	-52.0	5.38*	118.2	78.4	28.5	145.9*
Cc1ccc(Nc2nc(-c3ccccc3)c(CC(=O)O)s2)cc1	-30.7	1.33	53.3	99.0	6.1	131.0*
Cn1cnnc1SCC(=O)NCCc1ccc(Cl)cc1Cl	-1.3	1.59	-3.5	97.4	5.5	100.6
CC(C)Nc1nnc(SCC(=O)Nc2ccc3c(c2)C(=O)c2ccccc2C3=O)s1	-30.3	0.59	111.8	101.3	0.8	127.1
Cc1oc(CC(C)C)cc1C(=O)NCCCC(=O)O	-0.7	1.27	4.2	98.8	7.0	100.3
O=C(Cn1cnc2ccccc2c1=O)Nc1nc2ccccc2s1	4.1	0.92	-4.9	135.6*	-38.5	96.6
Cn1c(Sc2nc3ccccc3n2C)nc2ccccc21	9.2	1.14	15.7	115.3	-14.7	91.6
[O-]/[N+](=C\c1ccncc1)c1ccc(Br)cc1	-24.4	4.52*	95.1	101.1	2.5	122.2
COc1ccc(C(=O)Nc2nccs2)cc1OC	-14.9	1.31	-4.8	106.1	-0.7	112.7
O=C(Nc1nc2ccc(Cl)cc2s1)c1ccco1	-17.7	7.35*	132.4	69.0	35.4	116.3
O=[N+]([O-])c1nn(-c2ccc3c(c2)OCCO3)n(O)c1=NCc1ccccc1Cl	-52.0	2.48	32.3	103.5	0.6	146.5*
CCN1CCC(=NNC(=O)c2ccco2)CC1	-9.6	1.96	43.1	110.2	-14.1	108.8
Fc1ccc(NC(=S)Nc2nccs2)cc1	-10.5	9.07*	71.0	86.4	20.9	109.8
Cc1ccc(OCCSc2ncccn2)c(C)c1	-42.4	5.46*	167.8*	79.5	28.9	135.5*
Cc1c(C(=O)N2CCc3ccccc3C2)sc2nc(-c3ccccc3)cn12	-0.6	1.28	7.4	100.9	2.1	100.6
O=C(NN=C1C2CC3CC(C2)CC1C3)c1cccs1	-32.7	2.24	131.4	101.8	-0.9	121.8
COc1cccc(C(=O)Nc2ccc(C(F)(F)F)n(C)c2=O)c1	-25.2	1.29	135.7*	84.1	21.6	122.9
Cn1c(-c2ccc(Br)o2)nc2cc(Br)ccc21	-41.9	5.34*	.	108.7	-4.1	138.3*
Cc1oc(-c2nc3ccccc3n2C)cc1C(=O)c1ccccc1	39.4*	2.63	190.0*	41.9	72.9*	63.6
